ChEMBL document CHEMBL4385671, “Discovery of small molecule inhibitors of human uridine-cytidine kinase 2 by high-throughput screening” (Bioorg Med Chem Lett, 2019)
Activity calls are given as the source filed them.

What was measured:
[1] = target: T1, Uridine-cytidine kinase 2 (Homo sapiens, UniProt Q9BZX2); experiment: Inhibition of C-terminally His6-tagged human UCK2 expressed in Escherichia coli BL21(DE3) cells incubated for 15 mins before ATP addition and measured after 60 mins by ADP-Glo kinase assay
T1 sequence (Q9BZX2 whole entry): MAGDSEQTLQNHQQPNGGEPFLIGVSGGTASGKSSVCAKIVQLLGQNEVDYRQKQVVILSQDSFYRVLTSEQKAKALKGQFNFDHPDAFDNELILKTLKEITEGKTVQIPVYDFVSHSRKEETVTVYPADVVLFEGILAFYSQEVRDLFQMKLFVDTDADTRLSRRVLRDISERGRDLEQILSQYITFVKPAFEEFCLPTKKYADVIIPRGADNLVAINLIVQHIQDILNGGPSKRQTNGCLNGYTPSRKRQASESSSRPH
In short: (§1)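 His6-tagged UCK2 (C-terminal tag), purified by Ni-NTA then ion exchange; UCK2 phosphorylates uridine with ATP and ADP-Glo measures the ADP formed, after depleting leftover ATP, as luciferase luminescence. Run in 1536-well format with 0.5 mg/mL BSA, DMSO up to 3%. Primary screen at 33 μM with hit cut-off of 3 SD of the negative control. Confirmation used 8 half-log concentrations, 0.05–167 µM.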

[2] = target: T2, Uridine-cytidine kinase 2 (Homo sapiens) (UniProt Q9BZX2); experiment: Inhibition of UCK2 in human K562 cells assessed as inhibition of uridine salvage at 50 uM incubated for 24 hrs by 5-ethynyl-uridine incorporation assay; type: cell-based
T2 sequence (whole entry): T1 sequence (Q9BZX2 whole entry)
In short: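 K562 cells were given compound at 50 µM with 50 µM 5-ethynyl-uridine (5-EU). 5-EU incorporated into cellular RNA was quantified by click chemistry with a fluorescent probe. Dipyridamole at 20 µM served as control.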

[3] = target: T1, Uridine-cytidine kinase 2; experiment: Inhibition of C-terminally His6-tagged human UCK2 expressed in Escherichia coli BL21(DE3) cells incubated for 15 mins before ATP addition and measured after 60 mins by ADP-Glo kinase assay based HTS assay; in short: as §1
[4] = target: T1, Uridine-cytidine kinase 2; experiment: Non-competitive inhibition of C-terminally His6-tagged human UCK2 expressed in Escherichia coli BL21(DE3) cells using phosphoenolpyruvate, NADH and varying uridine level by spectrophotometry based pyruvate kinase and lactate dehydrogenase coupled enzyme assay
In short: (§2)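 Continuous coupled assay of purified C-terminally His6-tagged UCK2. Substrate titration was done with either uridine or ATP varied, at inhibitor 0, 0.5, 1.5 or 4.5 µM. Ki was derived from kinetic analysis of these titrations.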

[5] = target: T1, Uridine-cytidine kinase 2; experiment: Non-competitive inhibition of C-terminally His6-tagged human UCK2 expressed in Escherichia coli BL21(DE3) cells using uridine, phosphoenolpyruvate, NADH and varying ATP level by spectrophotometry based pyruvate kinase and lactate dehydrogenase coupled enzyme assay; in short: as §2
[6] = target: Dihydroorotate dehydrogenase (quinone), mitochondrial (Homo sapiens) (UniProt Q02127); experiment: Inhibition of DHODH in human K562 cells assessed as increase in uridine salvage at 200 nM incubated for 24 hrs by 5-ethynyl-uridine incorporation assay; type: cell-based
Sequence of Dihydroorotate dehydrogenase (quinone), mitochondrial (Homo sapiens) (Q02127 whole entry): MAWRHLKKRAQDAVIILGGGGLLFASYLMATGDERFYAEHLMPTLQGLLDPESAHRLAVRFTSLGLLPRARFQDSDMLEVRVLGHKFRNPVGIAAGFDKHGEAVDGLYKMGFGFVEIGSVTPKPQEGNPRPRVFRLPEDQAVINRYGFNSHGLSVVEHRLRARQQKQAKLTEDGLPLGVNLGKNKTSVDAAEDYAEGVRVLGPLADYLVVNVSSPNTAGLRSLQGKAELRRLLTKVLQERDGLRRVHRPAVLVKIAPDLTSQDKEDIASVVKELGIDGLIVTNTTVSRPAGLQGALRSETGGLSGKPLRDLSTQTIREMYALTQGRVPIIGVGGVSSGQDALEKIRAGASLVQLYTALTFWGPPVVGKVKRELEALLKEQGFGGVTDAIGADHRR

[7] = target: T3, UMP-CMP kinase (Homo sapiens) (UniProt P30085); experiment: Inhibition of CMPK1 (unknown origin) by ADP-Glo kinase assay
T3 sequence (whole entry): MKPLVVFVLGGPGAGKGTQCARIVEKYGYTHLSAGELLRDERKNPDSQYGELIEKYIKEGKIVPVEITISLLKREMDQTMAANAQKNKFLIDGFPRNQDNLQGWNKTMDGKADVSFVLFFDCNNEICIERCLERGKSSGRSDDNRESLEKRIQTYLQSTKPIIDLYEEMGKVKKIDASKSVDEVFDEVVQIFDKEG

| IC50 ([1]; read-out: IC50) [µM] | inhibition [2] | IC50 [3] [µM] | Compound | further results |
| --- | --- | --- | --- | --- |
| 16.4 to 16.6 | 31.3% | 9.2 | O=C(CSc1nc2n(-c3ccc(F)cc3)[nH]cc-2c(=O)n1)Nc1ccc(Br)cc1 | Ki [4]: 13 µM; Ki [5]: 12 µM |
|  | 26.3% |  | Cc1ccccc1NC(=O)CSCn1[nH]nc2c(=O)nc(Cc3ccc(F)cc3)nc1-2 |  |
| 48 | 41.5% | 18.9 | Cc1cc(C)cc(NC(=O)CSCn2[nH]nc3c(=O)nc(Cc4ccc(F)cc4)nc2-3)c1 | Ki [4]: 50 µM; Ki [5]: 31 µM; inhibition [7]: inactive |

More lines, now with the values behind:

| Compound | IC50 ([1]; read-out: IC50) [µM] | inhibition [2] | IC50 [3] [µM] | further results |
| --- | --- | --- | --- | --- |
| Cc1cccc2c1Oc1nc(-c3ccccc3)nc(SCC(=O)Nc3cccc(C(=O)O)c3)c1C2 | 4.7 | 49.6% |  |  |
| COc1ccccc1NC(=O)CSc1nc(-c2ccc(C(C)(C)C)cc2)c(C#N)c(=O)[nH]1 |  |  | 80 |  |
| CC(C)(C)c1ccc(-c2nc(SCC(=O)Nc3ccc(Cl)cc3)[nH]c(=O)c2C#N)cc1 |  |  | 138 |  |
| O=C(CSc1nc(-c2ccc(O)cc2)nc2c1Cc1ccccc1O2)Nc1cccc(C(=O)O)c1 |  |  | 166 |  |
| O=C(N[C@@H]1CCCc2c1[nH]c1ccc(Cl)cc21)c1ccccn1 |  |  |  | inhibition [6]: Active |
| Cc1ccc(-c2nc3c(c(SCC(=O)Nc4cccc(C(=O)O)c4)n2)Cc2cccc(C)c2O3)cc1 | 3.8 | 51.7% | 52 | Ki [4]: 3.5 µM; Ki [5]: 1 µM |
| COc1cccc(NC(=O)CSCn2[nH]nc3c(=O)nc(Cc4ccc(F)cc4)nc2-3)c1 |  |  |  | IC50 [1]: Not Active |
| COc1cccc2c1Oc1nc(-c3ccc(C)cc3)nc(SCC(=O)Nc3cccc(C(=O)O)c3)c1C2 | 11.8 | 14.9% |  |  |
| Cc1ccc(-c2nc3c(c(SCC(=O)Nc4ccccc4)n2)Cc2cccc(C)c2O3)cc1 | 26.8 | inactive |  |  |
| O=C(CSCn1[nH]nc2c(=O)nc(Cc3ccc(F)cc3)nc1-2)Nc1ccc(F)cc1 |  |  |  | IC50 [1]: Not Active |
| O=C(CSc1nc(-c2ccc(F)cc2)nc2c1Cc1ccccc1O2)Nc1cccc(C(=O)O)c1 |  |  | 166 |  |
